Experimental data collected from several papers.
Lines come from different studies, so protocols differ.
Organism: Klebsiella pneumoniae
Effect on: microbial growth

SMILES	assay	test system	setting	MIC
CCC[C@@H]1C[C@@H](C(=O)N[C@@H]([C@H]2O[C@H](SC)[C@H](O)[C@@H](O)[C@H]2O)[C@H](C)Cl)N(C)C1	broth dilution	ATCC700603		640 µM
Cc1c(CN(C)C(=O)/C=C/c2cnc3c(c2)CC(CCN)C(=O)N3)oc2ccccc12.Cl (centres unmarked)	broth dilution	BAA2472		16 µg/mL
O=C(Nc1ccc2c(c1)OC(F)(F)O2)Nc1ccc(Cl)c(C(F)(F)F)c1		DSM30104		> 100 µM
NC1CCCCc2c1[nH]c1ccc(Cl)c(Cl)c21 (centres unmarked)	broth dilution	ATCC10031		8 µg/mL
CC(C)(O/N=C(\C(=O)N[C@@H]1C(=O)N2C(C(=O)[O-])=C(C[n+]3ccccc3)CS[C@H]12)c1csc(N)n1)C(=O)O	broth dilution	ATCC700603		5 µM
O=C(Nc1ccc([N+](=O)[O-])cc1F)c1ccccc1O	broth dilution	BAA1705		> 64 µg/mL
CC(C)Oc1c(NC(=O)c2ccc(NC(=O)c3ccc(NC(=O)[C@H](CC(N)=O)NC(=O)c4ccc(NC(=O)c5ccc(C#N)cn5)cc4)cc3)c(OC(C)C)c2O)ccc(C(=O)O)c1O		DSM30104		4 µg/mL
Cc1c(CN(C)C(=O)/C=C/c2cnc3c(c2)CCC(=O)N3)oc2ccccc12	broth dilution			> 32 µg/mL
CO[C@@H](C(N)=O)[C@H](NC(=O)c1ccc(NC(=O)c2ccc(C#N)cc2)cc1)C(=O)Nc1ccc(C(=O)Nc2ccc(C(=O)Nc3ccc(C(=O)O)cc3)c(O)c2OC(C)C)cc1		DSM30104		8 µg/mL
O=[N+]([O-])c1ccc(/C=N/Nc2nc(Nc3ccccc3)nc(N3CCOCC3)n2)o1				> 120 µM
C[C@@H](O)[C@H]1C(=O)N2C(C(=O)O)=C(S[C@@H]3CN[C@H](C(=O)N(C)C)C3)[C@H](C)[C@H]12	broth dilution	ATCC700603		0.63 µM
CN(C)[C@@H]1C(O)=C(C(N)=O)C(=O)[C@@]2(O)C(O)=C3C(=O)c4c(cc5ccc(CN6CCCCC6)cc5c4O)C[C@H]3C[C@@H]12	broth dilution	ATCC13883		4 µg/mL
CC1=NN(CNC(=O)c2ccccn2)C(=O)C1=NNn1c(-c2ccccc2)nc2ccccc2c1=O	broth dilution		24 h	52 µM
NC1CCc2c1[nH]c1ccc(Cl)c(Cl)c21 (centres unmarked)	broth dilution	ATCC10031		8 µg/mL
CC1=NN(CNc2c(O)c(S(=O)(=O)O)cc3ccccc23)C(=O)C1=NNn1c(-c2ccccc2)nc2ccccc2c1=O	broth dilution		24 h	83.7 µM
NCC[C@H](O)C(=O)N[C@@H]1C[C@H](N)[C@@H](O[C@H]2O[C@H](CN)[C@@H](O)[C@H](O)[C@H]2O)[C@H](O)[C@H]1O[C@H]1O[C@H](CO)[C@@H](O)[C@H](N)[C@H]1O				1 µg/mL
CC[C@H]1OC(=O)[C@H](C)[C@@H](O[C@H]2C[C@@](C)(OC)[C@@H](O)[C@H](C)O2)[C@H](C)[C@@H](O[C@@H]2O[C@H](C)C[C@H](N(C)C)[C@H]2O)[C@](C)(OC)C[C@@H](C)C(=O)[C@H](C)[C@@H](O)[C@]1(C)O	broth dilution	ATCC700603		80 µM
CN(C)[C@@H]1C(O)=C(C(N)=O)C(=O)[C@@]2(O)C(O)=C3C(=O)c4c(cc5ccc(-c6ccccc6)cc5c4O)C[C@H]3C[C@@H]12	broth dilution	ATCC13883		32 µg/mL
CCCCCCC#Cc1cncc(-c2nnc(SCc3ccc([N+](=O)[O-])cc3)n2C)c1				≥ 20 µg/mL
CC[C@H]1OC(=O)[C@H](C)C(=O)[C@H](C)[C@@H](O[C@@H]2O[C@H](C)C[C@H](N(C)C)[C@H]2O)[C@](C)(OC)C[C@@H](C)C(=O)[C@H](C)[C@H]2N(CCCCn3cnc(-c4cccnc4)c3)C(=O)O[C@]12C	broth dilution	ATCC700603		40 µM
CN(C)[C@@H]1C(O)=C(C(N)=O)C(=O)[C@@]2(O)C(O)=C3C(=O)c4c(cc5ccc(CN(C)S(C)(=O)=O)cc5c4O)C[C@H]3C[C@@H]12	broth dilution	ATCC13883		32 µg/mL
CNC(C)C1CCC(N)C(OC2C(N)CC(N)C(OC3OCC(C)(O)C(NC)C3O)C2O)O1 (centres unmarked)				0.25 µg/mL
CCCCCCC#Cc1cncc(-c2nnc(SCc3ccc(C#N)cc3)n2C)c1				≥ 20 µg/mL
CNC(C)C1CCC(N)C(OC2C(N)CC(N)C(OC3OCC(C)(O)C(NC)C3O)C2O)O1 (centres unmarked)	broth dilution	ATCC700603		0.31 µM
CC(=O)NCN1N=C(C)C(=NNn2c(-c3ccccc3)nc3ccccc3c2=O)C1=O	broth dilution		24 h	59.9 µM
CC(=O)NC[C@H]1CN(c2ccc(N3CCOCC3)c(F)c2)C(=O)O1	broth dilution	ATCC700603		1280 µM
CC1(C)S[C@@H]2[C@H](NC(=O)COc3ccccc3)C(=O)N2[C@H]1C(=O)O	broth dilution	ATCC10031	18 h	4 µg/mL
COc1cc(Cc2cnc(N)nc2N)cc(OC)c1OC	broth dilution	ATCC700603		20 µM
O=C1NN=C(N=Cc2ccc(O)cc2O)C1=NNn1c(-c2ccccc2)nc2ccccc2c1=O	broth dilution		24 h	53.5 µM
